Laboratory results as given in ChEMBL document CHEMBL3352365, “Formononetin attenuates osteoclastogenesis via suppressing the RANKL-induced activation of NF-κB, c-Fos, and nuclear factor of activated T-cells cytoplasmic 1 signaling pathway” (J Nat Prod, 2014).
The source made the active and inactive calls. The rule behind the calls is not given here.

Legend:
[1] = target: T1, Tumor necrosis factor ligand superfamily member 11 (Mus musculus) (UniProt O35235); experiment: Inhibition of RANKL-stimulated JNK in ICR mouse BMMC assessed as reduction in c-Jun phosphorylation at 1 to 20 uM incubated for 12 hrs by Western blotting method
T1 sequence (whole entry): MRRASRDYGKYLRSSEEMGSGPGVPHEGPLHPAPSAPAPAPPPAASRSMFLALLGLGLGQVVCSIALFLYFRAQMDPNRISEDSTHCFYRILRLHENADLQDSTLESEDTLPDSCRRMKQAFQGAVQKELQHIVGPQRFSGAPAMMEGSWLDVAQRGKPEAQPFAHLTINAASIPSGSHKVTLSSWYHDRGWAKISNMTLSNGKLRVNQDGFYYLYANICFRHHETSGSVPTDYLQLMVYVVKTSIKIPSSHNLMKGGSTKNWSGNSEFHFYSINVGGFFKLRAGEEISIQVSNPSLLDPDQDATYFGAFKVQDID

[2] = target: T1, Tumor necrosis factor ligand superfamily member 11 (Mus musculus); experiment: Inhibition of RANKL-induced c-FOS protein expression in ICR mouse BMMC at 1 to 20 uM incubated for 12 hrs by Western blotting method; format: functional
[3] = target: T1, Tumor necrosis factor ligand superfamily member 11 (Mus musculus); experiment: Inhibition of RANKL-induced NFATc1 protein expression in ICR mouse BMMC at 1 to 20 uM incubated for 12 hrs by Western blotting method; format: functional
BMMC [4] = experiment: Inhibition of RANKL/M-CSF-stimulated osteoclastogenesis in ICR mouse BMMC assessed as reduction in TRAP positive multinucleated cells at 1 to 20 uM incubated for 7 days by light microscopy; format: functional
Procedure, shortened: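 JNK inhibitor SP600125 used as reference. For blots, BMMs were incubated with RANKL 100 ng/mL for 12 h, then SP600125 for 4 h; lysates probed for phospho-c-Jun, c-Jun, c-Fos and NFATc1, with β-actin as control. For TRAP counts, BMMs were given RANKL 1 h, then SP600125 (1, 10, 20 μM) with M-CSF 30 ng/mL.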

BMMC [5] = experiment: Inhibition of RANKL/M-CSF-stimulated osteoclastogenesis in ICR mouse BMMC assessed as reduction in TRAP positive multinucleated cells at 1 to 10 uM incubated for 7 days by light microscopy; format: functional
Procedure, shortened: (§1)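 BMMs from 6-week-old ICR mouse femurs/tibiae (M-CSF expanded; 5 × 10^5 cells/well) stimulated with RANKL 100 ng/mL for 1 h, then treated (1, 5, 10 μM) with M-CSF 30 ng/mL for 7 days. Fixed and TRAP-stained; TRAP+ cells with ≥3 nuclei counted by light microscopy. Mean ± SEM, two experiments.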

[6] = Inhibition of RANKL/M-CSF-stimulated osteoclastogenesis in ICR mouse BMMC assessed as reduction in TRAP positive multinucleated cells at 1 to 10 uM incubated for 7 days by light microscopy relative to untreated control; format: functional; procedure, shortened: as §1
[7] = Toxicity against ICR mouse BMMC assessed as reduction in cell viability up to 100 uM after 72 hrs by WST8 assay
Procedure, shortened: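 BMMs cultured with RANKL (100 ng/mL) and test compound at 0, 1, 5, 10 and 100 μM for 72 h. Viability read by WST-8 (CCK-8) assay.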

BMMC [8] = experiment: Inhibition of RANKL protein expression in ICR mouse BMMC co-cultured with primary osteoblasts at 1 to 10 uM incubated for 48 hrs by ELISA method; format: functional
Procedure, shortened: (§2)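 Coculture of BMMs (3 × 10^5 cells/well) with calvarial osteoblasts from 1-day-old mice (2.5 × 10^4 cells/well). Cells prestimulated with RANKL 100 ng/mL for 1 h, then treated for 48 h with M-CSF 30 ng/mL present. RANKL measured in cell lysate and OPG in culture medium, both by ELISA. Mean ± SEM of two independent experiments; Student's t test.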

[9] = Inhibition of RANKL protein expression in ICR mouse BMMC co-cultured with primary osteoblasts at 1 to 10 uM incubated for 48 hrs by ELISA method relative to untreated control; format: functional; procedure, shortened: as §2
Osteoblast = experiment: Increase in OPG protein expression in RANKL-stimulated mouse primary osteoblasts co-cultured with ICR mouse BMMC at 1 to 10 uM incubated for 48 hrs by ELISA method relative to untreated control; format: functional; procedure, shortened: as §2
[10] = (§3) Inhibition of RANKL/M-CSF-stimulated TNFalpha protein expression in ICR mouse BMMC at 1 to 10 uM incubated for 48 hrs by ELISA method relative to untreated control; format: functional
Procedure, shortened: (§4)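 BMMs (3 × 10^5 cells/well) prestimulated with RANKL 100 ng/mL for 1 h, then treated (1, 5, 10 μM) with M-CSF 30 ng/mL. Cytokines and chemokines in culture medium measured by ELISA. Methods give 7 days of treatment; legend gives 48 h. Mean ± SEM of two independent experiments; Student's t test.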

BMMC [11] = experiment: as §3; format: functional; procedure, shortened: as §4
[12] = (§5) Inhibition of RANKL/M-CSF-stimulated IL-1beta protein expression in ICR mouse BMMC at 1 to 10 uM incubated for 48 hrs by ELISA method relative to untreated control; format: functional; procedure, shortened: as §4
BMMC [13] = experiment: as §5; format: functional; procedure, shortened: as §4
[14] = (§6) Inhibition of RANKL/M-CSF-stimulated IL-6 protein expression in ICR mouse BMMC at 1 to 10 uM incubated for 48 hrs by ELISA method relative to untreated control; format: functional; procedure, shortened: as §4
BMMC [15] = experiment: as §6; format: functional; procedure, shortened: as §4
[16] = (§7) Inhibition of RANKL/M-CSF-stimulated MCP1 protein expression in ICR mouse BMMC at 1 to 10 uM incubated for 48 hrs by ELISA method relative to untreated control; format: functional; procedure, shortened: as §4
BMMC [17] = experiment: as §7; format: functional; procedure, shortened: as §4
[18] = (§8) Inhibition of RANKL/M-CSF-stimulated RANTES protein expression in ICR mouse BMMC at 1 to 10 uM incubated for 48 hrs by ELISA method relative to untreated control; format: functional; procedure, shortened: as §4
BMMC [19] = experiment: as §8; format: functional; procedure, shortened: as §4
[20] = (§9) Inhibition of RANKL/M-CSF-stimulated MIP-1alpha protein expression in ICR mouse BMMC at 1 to 10 uM incubated for 48 hrs by ELISA method relative to untreated control; format: functional; procedure, shortened: as §4
BMMC [21] = experiment: as §9; format: functional; procedure, shortened: as §4
[22] = target: Transcription factor p65 (Mus musculus) (UniProt Q04207); experiment: Inhibition of RANKL-stimulated NFkappaB p65 phosphorylation in ICR mouse BMMC at 1 to 10 uM incubated for 4 hrs by Western blotting method
Sequence of Transcription factor p65 (Mus musculus) (Q04207 whole entry): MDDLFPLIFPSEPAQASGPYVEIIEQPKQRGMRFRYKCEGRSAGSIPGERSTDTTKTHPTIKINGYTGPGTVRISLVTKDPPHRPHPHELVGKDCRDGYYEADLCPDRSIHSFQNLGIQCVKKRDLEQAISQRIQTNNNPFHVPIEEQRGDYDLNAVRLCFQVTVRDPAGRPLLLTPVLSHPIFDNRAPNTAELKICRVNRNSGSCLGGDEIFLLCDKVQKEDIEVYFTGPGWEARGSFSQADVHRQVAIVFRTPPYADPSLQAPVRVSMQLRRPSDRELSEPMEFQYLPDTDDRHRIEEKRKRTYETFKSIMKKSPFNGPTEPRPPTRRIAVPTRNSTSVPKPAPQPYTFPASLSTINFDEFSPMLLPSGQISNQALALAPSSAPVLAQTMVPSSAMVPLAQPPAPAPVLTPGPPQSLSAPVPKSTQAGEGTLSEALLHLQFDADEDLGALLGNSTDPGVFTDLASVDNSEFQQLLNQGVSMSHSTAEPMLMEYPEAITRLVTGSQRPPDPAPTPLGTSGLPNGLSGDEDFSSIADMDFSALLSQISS

[23] = target: T1, Tumor necrosis factor ligand superfamily member 11 (Mus musculus); experiment: Inhibition of RANKL-stimulated IkappaBalpha degradation in ICR mouse BMMC at 1 to 10 uM incubated for 4 hrs by Western blotting method
[24] = target: T2, Nuclear factor NF-kappa-B complex (Homo sapiens) (UniProt Q00653+P19838+Q04206); experiment: Inhibition of RANKL-stimulated NFkappaB (unknown origin) expressed in ICR mouse BMMC assessed as reduction in transcriptional activity at 1 to 10 uM incubated for 12 hrs by SEAP based reporter gene assay relative to untreated control
T2 sequence (P19838 whole entry, looked up): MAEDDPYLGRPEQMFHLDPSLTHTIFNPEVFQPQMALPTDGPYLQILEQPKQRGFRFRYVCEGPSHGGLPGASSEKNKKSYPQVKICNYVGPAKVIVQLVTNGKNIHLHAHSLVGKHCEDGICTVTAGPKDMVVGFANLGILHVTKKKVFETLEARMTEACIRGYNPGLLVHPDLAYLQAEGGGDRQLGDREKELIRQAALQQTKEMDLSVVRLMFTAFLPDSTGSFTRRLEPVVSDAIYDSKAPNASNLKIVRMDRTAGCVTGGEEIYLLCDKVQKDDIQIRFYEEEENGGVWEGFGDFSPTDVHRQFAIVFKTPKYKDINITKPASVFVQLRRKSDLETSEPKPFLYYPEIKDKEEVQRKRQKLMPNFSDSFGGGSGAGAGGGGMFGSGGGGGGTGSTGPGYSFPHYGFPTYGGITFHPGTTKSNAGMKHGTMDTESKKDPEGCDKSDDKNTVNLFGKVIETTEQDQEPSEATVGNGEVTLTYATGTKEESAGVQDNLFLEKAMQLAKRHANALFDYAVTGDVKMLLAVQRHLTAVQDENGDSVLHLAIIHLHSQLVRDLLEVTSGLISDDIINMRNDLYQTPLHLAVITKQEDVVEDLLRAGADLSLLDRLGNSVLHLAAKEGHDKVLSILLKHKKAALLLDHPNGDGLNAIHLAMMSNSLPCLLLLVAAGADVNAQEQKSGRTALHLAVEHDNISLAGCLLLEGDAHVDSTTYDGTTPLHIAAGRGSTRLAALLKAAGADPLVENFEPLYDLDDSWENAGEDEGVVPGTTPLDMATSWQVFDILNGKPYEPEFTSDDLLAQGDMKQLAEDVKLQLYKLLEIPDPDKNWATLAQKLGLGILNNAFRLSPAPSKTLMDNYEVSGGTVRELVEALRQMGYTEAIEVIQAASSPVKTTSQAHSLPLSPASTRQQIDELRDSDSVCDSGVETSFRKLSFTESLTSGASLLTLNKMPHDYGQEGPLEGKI
T2 sequence (Q00653 whole entry, looked up): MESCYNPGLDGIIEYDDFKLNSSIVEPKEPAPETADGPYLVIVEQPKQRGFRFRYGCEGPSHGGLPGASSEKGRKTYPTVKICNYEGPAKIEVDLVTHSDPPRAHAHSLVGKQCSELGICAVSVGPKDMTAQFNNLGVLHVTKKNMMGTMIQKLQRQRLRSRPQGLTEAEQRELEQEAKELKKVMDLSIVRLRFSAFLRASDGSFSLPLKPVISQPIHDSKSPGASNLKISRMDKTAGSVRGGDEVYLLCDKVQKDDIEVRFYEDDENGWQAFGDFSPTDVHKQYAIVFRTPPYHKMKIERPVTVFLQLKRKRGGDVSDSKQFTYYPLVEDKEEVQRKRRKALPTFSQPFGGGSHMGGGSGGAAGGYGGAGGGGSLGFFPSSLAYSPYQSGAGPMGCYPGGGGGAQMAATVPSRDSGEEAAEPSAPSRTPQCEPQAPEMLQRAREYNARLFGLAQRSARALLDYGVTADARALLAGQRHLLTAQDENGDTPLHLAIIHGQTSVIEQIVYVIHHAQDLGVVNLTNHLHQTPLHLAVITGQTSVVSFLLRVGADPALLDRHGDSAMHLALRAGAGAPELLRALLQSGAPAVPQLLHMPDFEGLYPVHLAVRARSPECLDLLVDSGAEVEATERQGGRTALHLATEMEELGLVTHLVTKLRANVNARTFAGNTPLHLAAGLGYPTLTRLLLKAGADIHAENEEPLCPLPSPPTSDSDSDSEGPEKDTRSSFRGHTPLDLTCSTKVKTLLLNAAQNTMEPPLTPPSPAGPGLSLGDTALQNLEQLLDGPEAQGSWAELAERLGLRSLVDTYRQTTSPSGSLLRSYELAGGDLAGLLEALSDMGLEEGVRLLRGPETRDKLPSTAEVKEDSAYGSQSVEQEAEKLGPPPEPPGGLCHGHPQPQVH
T2 sequence (Q04206 whole entry, looked up): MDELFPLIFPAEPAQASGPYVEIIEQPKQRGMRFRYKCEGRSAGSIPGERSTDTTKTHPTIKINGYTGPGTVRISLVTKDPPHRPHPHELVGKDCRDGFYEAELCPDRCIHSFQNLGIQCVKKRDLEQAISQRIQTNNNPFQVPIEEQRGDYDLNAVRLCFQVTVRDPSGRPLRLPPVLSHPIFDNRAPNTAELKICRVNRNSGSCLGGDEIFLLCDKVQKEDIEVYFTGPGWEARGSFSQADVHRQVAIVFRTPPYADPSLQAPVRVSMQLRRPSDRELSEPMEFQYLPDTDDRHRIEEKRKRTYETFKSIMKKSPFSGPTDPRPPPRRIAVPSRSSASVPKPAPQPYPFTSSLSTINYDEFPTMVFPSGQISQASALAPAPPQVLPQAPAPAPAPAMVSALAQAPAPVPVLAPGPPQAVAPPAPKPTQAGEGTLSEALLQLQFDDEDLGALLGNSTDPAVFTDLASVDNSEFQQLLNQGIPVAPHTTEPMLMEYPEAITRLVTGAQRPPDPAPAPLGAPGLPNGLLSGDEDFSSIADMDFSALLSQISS
Procedure, shortened: (§10)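 BMMs (5 × 10^5 cells/well) stimulated with RANKL 100 ng/mL for 1 h, then transfected (Lipofectamine 2000) with 300 ng pNF-κB-SEAP-NPT (four NF-κB sites) or control SEAP-NPT. After 24 h, treated (0, 1, 5, 10 μM) for 12 h at 37 °C with M-CSF and RANKL. Supernatant SEAP fluorescence read at ex 360/em 449 nm, given as % of control. Two experiments.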

[25] = target: T2, Nuclear factor NF-kappa-B complex (Homo sapiens); experiment: Inhibition of RANKL-stimulated NFkappaB (unknown origin) expressed in ICR mouse BMMC assessed as reduction in transcriptional activity at 1 to 10 uM incubated for 12 hrs by SEAP based reporter gene assay; procedure, shortened: as §10
[26] = target: T1, Tumor necrosis factor ligand superfamily member 11 (Mus musculus); experiment: Inhibition of RANKL-induced c-FOS mRNA expression in ICR mouse BMMC at 5 uM incubated for 12 hrs by qRT-PCR method; format: functional
Procedure, shortened: (§11)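 BMMs stimulated with RANKL (100 ng/mL) for 12 h, then treated at the indicated times and concentrations. c-Fos and NFATc1 mRNA quantified by real-time PCR.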

[27] = target: RAC-alpha serine/threonine-protein kinase (Mus musculus) (UniProt P31750); experiment: Inhibition of RANKL-stimulated AKT phosphorylation in ICR mouse BMMC at 1 to 10 uM incubated for 12 hrs by Western blotting method
Sequence of RAC-alpha serine/threonine-protein kinase (Mus musculus) (P31750 whole entry): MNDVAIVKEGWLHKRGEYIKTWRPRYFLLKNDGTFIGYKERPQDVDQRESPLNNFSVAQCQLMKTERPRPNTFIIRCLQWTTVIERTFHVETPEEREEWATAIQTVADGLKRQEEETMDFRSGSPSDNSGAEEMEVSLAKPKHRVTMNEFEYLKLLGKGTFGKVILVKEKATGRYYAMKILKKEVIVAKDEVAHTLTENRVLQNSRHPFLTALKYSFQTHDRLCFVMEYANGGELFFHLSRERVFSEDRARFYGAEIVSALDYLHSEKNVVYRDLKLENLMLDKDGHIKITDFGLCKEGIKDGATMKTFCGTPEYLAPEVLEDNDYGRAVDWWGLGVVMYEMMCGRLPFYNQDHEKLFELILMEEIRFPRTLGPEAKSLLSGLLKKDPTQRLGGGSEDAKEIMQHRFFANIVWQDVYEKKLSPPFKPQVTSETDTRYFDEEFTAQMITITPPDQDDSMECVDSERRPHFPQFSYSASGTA
Procedure, shortened: (§12)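 BMMs stimulated with RANKL (100 ng/mL) for 1 h, then treated for 12 h. Whole-cell lysates run on 10% SDS-PAGE and probed (1:1000) for phospho- and total AKT, ERK, JNK and p38, with ECL detection. Blots representative of at least two experiments.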

[28] = target: T1, Tumor necrosis factor ligand superfamily member 11 (Mus musculus); experiment: Inhibition of RANKL-stimulated ERK phosphorylation in ICR mouse BMMC at 1 to 10 uM incubated for 12 hrs by Western blotting method; procedure, shortened: as §12
[29] = target: T1, Tumor necrosis factor ligand superfamily member 11 (Mus musculus); experiment: Inhibition of RANKL-stimulated JNK phosphorylation in ICR mouse BMMC at 1 to 10 uM incubated for 12 hrs by Western blotting method; procedure, shortened: as §12
[30] = target: MAP kinase p38 (Mus musculus) (UniProt P47811+O08911+Q9WUI1+Q9Z1B7); experiment: Inhibition of RANKL-stimulated p38 phosphorylation in ICR mouse BMMC at 1 to 10 uM incubated for 12 hrs by Western blotting method; format: protein assay; procedure, shortened: as §12
[31] = target: T1, Tumor necrosis factor ligand superfamily member 11 (Mus musculus); experiment: Inhibition of RANKL-induced NFATc1 mRNA expression in ICR mouse BMMC at 5 uM incubated for 12 hrs by qRT-PCR method; format: functional; procedure, shortened: as §11
[32] = target: T1, Tumor necrosis factor ligand superfamily member 11 (Mus musculus); experiment: Inhibition of RANKL-induced c-FOS protein expression in ICR mouse BMMC at 1 to 10 uM incubated for 12 hrs by Western blotting method; format: functional
Procedure, shortened: (§13)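 BMMs prestimulated with RANKL 100 ng/mL for 12 h, then treated at the indicated times and concentrations. Whole-cell lysates (20 μg/lane) run on 10% SDS-PAGE and blotted to nitrocellulose. Probed with anti-c-Fos and anti-NFATc1 (1:1000), β-actin as internal control, ECL detection.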

[33] = target: T1, Tumor necrosis factor ligand superfamily member 11 (Mus musculus); experiment: Inhibition of RANKL-induced NFATc1 protein expression in ICR mouse BMMC at 1 to 10 uM incubated for 12 hrs by Western blotting method; format: functional; procedure, shortened: as §13

With `Oc1c2ccccc2c2c3c(cccc13)N=N2` the inhibition [1] was “Active”, the inhibition [2] was “Active” and the inhibition [3] was “Active”. For the same compound, the inhibition (BMMC [4]) was “Active”.

For `COc1ccc(-c2coc3cc(O)ccc3c2=O)cc1` [FORMONONETIN], the inhibition (BMMC [5]) was “Dose-dependent effect”, the “fold change (FC)” value [6] was 1.3 and the Activity [7] was “Non-toxic”. The inhibition (BMMC [8]) was “Dose-dependent effect”, the “fold change (FC)” value [9] was 1.5 and the “fold change (FC)” value (Osteoblast) was 1.2. The “inhibition (INH)” value [10] was 27.1%, the inhibition (BMMC [11]) was “Dose-dependent effect” and the “inhibition (INH)” value [12] was 25.1%. For the same compound, the inhibition (BMMC [13]) was “Dose-dependent effect”, the “inhibition (INH)” value [14] was 9.2% and the inhibition (BMMC [15]) was “Dose-dependent effect”. The “inhibition (INH)” value [16] was 27.4%, the inhibition (BMMC [17]) was “Dose-dependent effect” and the “inhibition (INH)” value [18] was 7.1%. The inhibition (BMMC [19]) was “Dose-dependent effect”, the “inhibition (INH)” value [20] was 23.1% and the inhibition (BMMC [21]) was “Dose-dependent effect”. The inhibition [22] was “Active”, the inhibition [23] was “Active” and the fold change (FC) [24] was 1.3. For the same compound, the inhibition [25] was “Dose-dependent effect”, the inhibition [26] was “Active” and the inhibition [27] was “Dose-dependent effect”. For the same compound, the inhibition [28] was “Dose-dependent effect”, the inhibition [29] was “Dose-dependent effect” and the inhibition [30] was “Dose-dependent effect”. The inhibition [31] was “Active”, the inhibition [32] was “Dose-dependent effect” and the inhibition [33] was “Dose-dependent effect”.
